Measured values reported in ChEMBL document CHEMBL5338811, “Computational Design, Synthesis, and Biological Evaluation of Diimidazole Analogues Endowed with Dual PCSK9/HMG-CoAR-Inhibiting Activity” (J Med Chem, 2023).
Calls of active or inactive are those of the source.

Columns and labels:
[1] = Metabolic stability in human liver microsomes assessed as clearance per mg protein at 5 uM preincubated for 10 mins followed by UDPGA addition and measured upto 60 mins by LC-MS/MS analysis; type: ADME, Microsome; conditions: time < 70 min, read-out: CLH
Method in brief: (§1)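 Compound at 5 μM final, in duplicate, from a 1 mM DMSO solution. Pre-incubated 10 min at 37 °C with human or mouse liver microsomes (0.5 mg/mL) in 50 mM potassium phosphate pH 7.4 with 3 mM MgCl2. The reaction was started with an NADPH-regenerating mix plus UDPGA. Samples taken at 0–60 min were quenched in ACN and analysed by LC–MS/MS. A no-cofactor control was included; 7-ethoxycoumarin and 7-hydroxycoumarin served as references.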

[2] = Metabolic stability in mouse liver microsomes assessed as clearance per mg protein at 5 uM preincubated for 10 mins followed by UDPGA addition and measured upto 60 mins by LC-MS/MS analysis; type: ADME, Microsome; conditions: time < 70 min, read-out: CLH; method in brief: as §1
[3] = Induction of LDLR expression in human HepG2 cells membrane in presence of 1 nM PCSK9 (reference value: 39.71 +/- 2.05%); type: functional
[4] = target: Proprotein convertase subtilisin/kexin type 9 (Homo sapiens) (UniProt Q8NBP7); test: Inhibition of PCSK9 mediated epinephrine induced platelet aggregation in human platelet rich plasma assessed as prevention of AUC increase at 10 nM preincubated for 15 mins followed by PRP addition by light transmission aggregometry assay
Proprotein convertase subtilisin/kexin type 9 (Homo sapiens), sequence (Q8NBP7 31-152 limits assumed): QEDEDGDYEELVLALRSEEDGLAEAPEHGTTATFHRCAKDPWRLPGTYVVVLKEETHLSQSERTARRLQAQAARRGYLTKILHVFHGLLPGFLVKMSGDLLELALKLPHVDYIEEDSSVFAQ
Proprotein convertase subtilisin/kexin type 9 (Homo sapiens), sequence (Q8NBP7 153-692 limits assumed): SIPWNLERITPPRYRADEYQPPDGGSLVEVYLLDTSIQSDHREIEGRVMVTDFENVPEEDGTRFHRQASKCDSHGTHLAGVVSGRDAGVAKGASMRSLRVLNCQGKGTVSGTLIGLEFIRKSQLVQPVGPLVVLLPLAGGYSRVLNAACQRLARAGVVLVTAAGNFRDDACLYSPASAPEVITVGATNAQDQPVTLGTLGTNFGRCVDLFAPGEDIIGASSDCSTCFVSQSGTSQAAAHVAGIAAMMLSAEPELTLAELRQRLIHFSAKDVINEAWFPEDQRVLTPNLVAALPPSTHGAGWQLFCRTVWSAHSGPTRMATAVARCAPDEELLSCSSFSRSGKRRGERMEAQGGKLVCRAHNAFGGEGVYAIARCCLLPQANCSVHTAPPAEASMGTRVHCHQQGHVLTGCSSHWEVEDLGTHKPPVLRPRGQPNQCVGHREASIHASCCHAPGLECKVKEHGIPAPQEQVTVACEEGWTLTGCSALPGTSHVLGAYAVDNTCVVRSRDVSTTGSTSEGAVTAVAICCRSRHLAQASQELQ
Method in brief: (§2)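 PRP from healthy donors (n = 5), prepared by centrifuging whole blood 10 min at 100g at room temperature without brakes. Recombinant PCSK9 (5 μg/mL) preincubated with compound for 15 min at room temperature, then added to PRP for 2 min at 37 °C. Aggregation triggered by subthreshold epinephrine (0.16 μM) and followed by light transmission aggregometry. Lag time and area under the curve were scored.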

HepG2 = test: Cytotoxicity against human HepG2 cells assessed as reduction in cell viability upto 10 uM after 48 hrs by MTT assay; type: toxicity, cell-based; conditions: hepg2, 48 h
Method in brief: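 HepG2 cells treated 48 h with compound at 0.1–10,000 nM; viability read by MTT versus untreated control cells. Mean ± SD of three experiments run in triplicate.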

[5] = target: Proprotein convertase subtilisin/kexin type 9 (Homo sapiens) (UniProt Q8NBP7); test: Inhibition of PCSK9 mediated epinephrine induced platelet aggregation in human platelet rich plasma assessed as prevention of lag time reduction at 10 nM preincubated for 15 mins followed by PRP addition by light transmission aggregometry assay; method in brief: as §2
[6] = Induction of LDL uptake in human HepG2 cells incubated for 2 hrs in presence of 1 nM PCSK9 by fluorescent plate reader analysis (reference value: 51.69 +/- 15.30 %); type: functional
[7] = Induction of LDL uptake in human HepG2 cells incubated for 2 hrs in presence of 10 nM PCSK9 by fluorescent plate reader analysis (reference value: 51.69 +/- 15.30 %); type: functional
[8] = Induction of LDLR expression in human HepG2 cells membrane in presence of 10 nM PCSK9 (reference value: 39.71 +/- 2.05%); type: functional

microsomal CLint at 5 µM [1] [µL/min/mg] | microsomal CLint at 5 µM [2] [µL/min/mg] | Structure (SMILES) | Activity (HepG2) | other results
390 | 533 | O=c1ccc2ccc(O)cc2o1 [UMBELLIFERONE] | – | –
– | – | CNCCCCCn1c(-c2ncc(-c3ccc4ccccc4c3)n2CCCC(C)(C)C)cnc1I | Non-Toxic | Activity [3]: 101.1%; inhibition [4]: Active; inhibition [5]: Active; Activity [6]: 103.47%
– | – | C#Cc1ncc(-c2ncc(-c3ccc4ccccc4c3)n2CCCC(C)(C)C)n1CCCCCNC | Non-Toxic | Activity [7]: 81.87%; Activity [8]: 91.1%
46.1 | 291 | CCOc1ccc2ccc(=O)oc2c1 [ETHOXYCOUMARIN] | – | –
